Results from ChEMBL document CHEMBL5149972, “Novel Antimalarial Tetrazoles and Amides Active against the Hemoglobin Degradation Pathway in Plasmodium falciparum” (J Med Chem, 2021).
pEC50, pIC50: −log10 of the molar value. ≈ marks a conversion by molar mass, not a printed value. Calls of active or inactive are those of the source. The rule behind the calls is not given here.

How the values were obtained:
Plasmodium falciparum [1] = test: Antiplasmodial activity against Plasmodium falciparum mature stage V gametocyte assessed as inhibition of male gametocyte formation at 25 uM by luciferase reporter assay; type: functional, organism-based
HepG2 = test: (§1) Cytotoxicity against human HepG2 cells assessed as reduction in cell viability incubated for 72 hrs by CellTiter-Glo assay; type: toxicity, cell-based; conditions: hepg2, 72 h
Plasmodium falciparum [2] = test: Antiplasmodial activity against asexual blood stage Plasmodium falciparum 3D7 infected in human RBC assessed as parasite growth inhibition incubated for 72 hrs by SYBR Green dye based fluorescence assay; type: functional, organism-based; conditions: Plasmodium falciparum, 3D7, Erythrocyte, 72 h
Procedure, shortened: (§2)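 Blood-stage cultures at 2% hematocrit, human O+ RBCs, RPMI 1640 + 25 mM HEPES, 0.5% Albumax-I, 23 mM bicarbonate, 92 μM hypoxanthine. Start at 0.5% parasitemia; 72 h at 37°C, 5% CO₂; freeze-thaw, then SYBR Green in saponin/Triton lysis buffer, 4 h RT dark; fluorescence ex 485/em 535 nm. 10-point curves, technical duplicates or triplicates, final 0.5% DMSO; four-parameter fit gives EC₅₀; mean ± std dev of biological replicates.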

[3] = Kinetic solubility of compound in PBS at pH 6.5 by HPLC analysis; type: physicochemical; conditions: read-out: Kinetic_solubility
Plasmodium falciparum [4] = test: Antiplasmodial activity against drug resistant Plasmodium falciparum Dd2 infected in human RBC assessed as parasite growth inhibition incubated for 72 hrs by SYBR Green dye based fluorescence assay; type: functional, organism-based; conditions: Plasmodium falciparum, Dd2, Erythrocyte, 72 h; procedure, shortened: as §2
[5] = Kinetic solubility of compound in PBS at pH 2 by HPLC analysis; type: physicochemical; conditions: read-out: Kinetic_solubility
Plasmodium falciparum [6] = test: Antiplasmodial activity against Plasmodium falciparum mature stage V gametocyte assessed as inhibition of female gametocyte formation by luciferase reporter assay; type: functional, organism-based
Plasmodium berghei = test: Antiplasmodial activity against liver stage Plasmodium berghei ANKA expressing GFP-Luc-SMCO infected in human HepG2-A16-CD81EGFP cells assessed as reduction in liver-stage development of luciferase-expressing parasite by luciferase reporter gene based bioluminescence assay; type: functional, organism-based
Procedure, shortened: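 Pb-Luc (P. berghei ANKA-GFP-Luc-SMCON) sporozoites infect HepG2-A16-CD81EGFP cells in phenol red-free DMEM with 5% FBS, glutamine, penicillin/streptomycin; compounds scored for blocking liver-stage development by luciferase signal.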

[7] = Metabolic stability in human liver microsomes assessed as intrinsic clearance per mg of protein at 1 uM incubated for 60 mins presence of NADPH regenerating buffer system by LC-MS analysis; type: ADME, Microsome; conditions: 1 h
Plasmodium falciparum [8] = test: Antiplasmodial activity against Plasmodium falciparum 3D7 infected in human RBC assessed as parasite growth inhibition incubated for 48 hrs by 3H-hypoxanthine incorporation assay; type: functional, organism-based; conditions: 3D7, Erythrocyte
Plasmodium falciparum [9] = test: Antiplasmodial activity against chloroquine and pyrimethamine resistant Plasmodium falciparum 7G8 infected in human RBC assessed as parasite growth inhibition incubated for 72 hrs by SYBR Green dye based fluorescence assay; type: functional, organism-based; conditions: 7G8, Erythrocyte
Plasmodium falciparum [10] = test: Antiplasmodial activity against chloroquine resistant Plasmodium falciparum Dd2-GC03 mutant replaced with 3D7 pfcrt sequence at endogenous pfcrt Dd2 locus infected in human RBC assessed as parasite growth inhibition incubated for 72 hrs by SYBR Green dye based fluorescence assay; type: functional, organism-based; conditions: Erythrocyte
Procedure, shortened: (§3)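 Gene-edited Dd2 lines with the endogenous pfcrt locus replaced by zinc-finger nuclease editing. Concentration-response curves run with technical duplicates at each concentration; values are the average of two biological replicates, with std dev given where more replicates were collected.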

Plasmodium falciparum [11] = test: Antiplasmodial activity against lab-derived MMV390048 resistant Plasmodium falciparum Dd2-Pfpi4K mutant infected in human RBC assessed as parasite growth inhibition incubated for 72 hrs by SYBR Green dye based fluorescence assay; type: functional, organism-based; conditions: Erythrocyte
Plasmodium falciparum [12] = test: Antiplasmodial activity against chloroquine and piperaquine resistant Plasmodium falciparum Dd2-M343L mutant replaced with endogenous pfcrt locus with the recombinant Dd2 sequence and the PPQ resistance-conferring M343L at endogenous pfcrt Dd2 locus infected in human RBC assessed as parasite growth inhibition incubated for 72 hrs by SYBR Green dye based fluorescence assay; type: functional, organism-based; conditions: Erythrocyte; procedure, shortened: as §3
[13] = as §1; type: toxicity, cell-based; conditions: HepG2 cells
[14] = Inhibition of hemozoin formation in sorbitol-synchronized early ring stage plasmodium falciparum NF54 trophozoites assessed as fold increase in free heme-Fe level at 3 times EC50 incubated for 32 hrs by flow cytometry analysis; type: functional
Procedure, shortened: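 Trophozoites were saponin-released (0.05%), PBS-washed, counted by flow cytometry, then hypotonically lysed and sonicated. Heme was fractionated with HEPES, SDS, pyridine and NaOH and read as Fe(III)heme–pyridine absorbance against a heme standard curve (fg/cell). Three biological replicates; Student's t-test.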

Plasmodium falciparum [15] = test: Antiplasmodial activity against lab-derived […] resistant Plasmodium falciparum Dd2-PfeEF2 mutant infected in human RBC assessed as parasite growth inhibition incubated for 72 hrs by SYBR Green dye based fluorescence assay; type: functional, organism-based; conditions: Erythrocyte
Plasmodium falciparum [16] = test: Antiplasmodial activity against chloroquine and pyrimethamine resistant Plasmodium falciparum Dd2 infected in human RBC assessed as parasite growth inhibition incubated for 72 hrs by SYBR Green dye based fluorescence assay; type: functional, organism-based; conditions: Dd2, Erythrocyte
Procedure, shortened: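 O+ human RBCs at 2% hematocrit and 0.5% starting parasitemia, in RPMI 1640 with 25 mM HEPES, 0.5% Albumax-I, bicarbonate and hypoxanthine. Serial dilutions in triplicate, 0.5% DMSO final, 72 h at 37°C, 5% CO2. Frozen at −80°C, lysed with SYBR Green in saponin/Triton buffer for 4 h in the dark. Ex 485/em 535 nm. EC50 from four-parameter fit; biphasic fit where curves were biphasic.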

Plasmodium falciparum [17] = test: Antiplasmodial activity against Plasmodium falciparum 3D7 assessed as parasite growth inhibition incubated for 48 hrs followed by compound washout further infected in RBC cells for 28 days by hemocrit analysis; type: functional, organism-based
Plasmodium falciparum [18] = test: Antiplasmodial activity against chloroquine and pyrimethamine resistant Plasmodium falciparum K1 infected in human RBC assessed as parasite growth inhibition incubated for 72 hrs by SYBR Green dye based fluorescence assay; type: functional, organism-based; conditions: K1, Erythrocyte
Plasmodium falciparum [19] = test: Antiplasmodial activity against Plasmodium falciparum NF54 infected in human RBC assessed as parasite growth inhibition incubated for 72 hrs by SYBR Green dye based fluorescence assay; type: functional, organism-based; conditions: NF54, Erythrocyte
Plasmodium falciparum [20] = test: Antiplasmodial activity against lab-derived DSM265 resistant Plasmodium falciparum Dd2-PfDHODH mutant infected in human RBC assessed as parasite growth inhibition incubated for 72 hrs by SYBR Green dye based fluorescence assay; type: functional, organism-based; conditions: Erythrocyte
Hemozoin = test: Inhibition of Beta-hematin assessed as bis-pyridyl-Fe(III)PPIX complex formation incubated for 5 hrs by NP40 detergent-mediated colorimetric assay
Plasmodium falciparum [21] = test: Antiplasmodial activity against piperaquine and pyrimethamine resistant Plasmodium falciparum RF12 infected in human RBC assessed as parasite growth inhibition incubated for 72 hrs by SYBR Green dye based fluorescence assay; type: functional, organism-based; conditions: RF12, Erythrocyte
Plasmodium falciparum [22] = test: Antiplasmodial activity against chloroquine resistant Plasmodium falciparum Dd2-Dd2 mutant replaced with recombinant Dd2 sequence at endogenous pfcrt Dd2 locus infected in human RBC assessed as parasite growth inhibition incubated for 72 hrs by SYBR Green dye based fluorescence assay; type: functional, organism-based; conditions: Erythrocyte; procedure, shortened: as §3
Plasmodium falciparum [23] = test: Antiplasmodial activity against chloroquine, atovaquone and pyrimethamine resistant Plasmodium falciparum TM90C2B infected in human RBC assessed as parasite growth inhibition incubated for 72 hrs by SYBR Green dye based fluorescence assay; type: functional, organism-based; conditions: Erythrocyte
Plasmodium falciparum [24] = test: Antiplasmodial activity against lab-derived ELQ300 resistant Plasmodium falciparum Dd2-PfCytB mutant infected in human RBC assessed as parasite growth inhibition incubated for 72 hrs by SYBR Green dye based fluorescence assay; type: functional, organism-based; conditions: Erythrocyte
Plasmodium falciparum [25] = test: Inhibition of hemozoin formation in sorbitol-synchronized early ring stage plasmodium falciparum NF54 trophozoites assessed as decrease in free hemozoin-Fe level at 0.5 to 3 times EC50 incubated for 32 hrs by flow cytometry analysis; type: functional; conditions: DDE = dose-dependent effect
Plasmodium falciparum [26] = test: Antiplasmodial activity against Plasmodium falciparum NF54 expressing transgenic luciferase assessed as parasite kill rate at trophozoite stage incubated for 72 hrs by bioluminescence relative rate of kill (BRRoK) assay; type: functional, organism-based; conditions: RBC
Plasmodium falciparum [27] = test: Inhibition of hemozoin formation in sorbitol-synchronized early ring stage plasmodium falciparum NF54 trophozoites assessed as increase in free heme-Fe level at 0.5 to 3 times EC50 incubated for 32 hrs by flow cytometry analysis; type: functional; conditions: DDE = dose-dependent effect
Plasmodium falciparum [28] = test: Inhibition of hemozoin formation in sorbitol-synchronized early ring stage plasmodium falciparum NF54 trophozoites assessed as decrease in free hemozoin level at 0.5 to 3 times EC50 incubated for 32 hrs by flow cytometry analysis; type: functional; conditions: DDE = dose-dependent effect
Plasmodium falciparum [29] = test: Inhibition of hemozoin formation in sorbitol-synchronized early ring stage plasmodium falciparum NF54 trophozoites assessed as increase in free heme level at 0.5 to 3 times EC50 incubated for 32 hrs by flow cytometry analysis; type: functional; conditions: DDE = dose-dependent effect
Plasmodium falciparum [30] = test: Antiplasmodial activity against Plasmodium falciparum NF54 expressing transgenic luciferase assessed as parasite kill rate at trophozoite stage incubated for 6 hrs by bioluminescence relative rate of kill (BRRoK) assay; type: functional, organism-based; conditions: RBC

Cc1ccccc1N(C)C(=O)C(c1cccnc1)N(Cc1cc(C(F)(F)F)ccc1F)C1CC1 (racemic)
pEC50 (Plasmodium falciparum [1]): 4.22
CC50 (HepG2): > 30000 nM
pEC50 (Plasmodium falciparum [2]): 6.51
solubility kinetic [3]: 1.5 µg/mL (≈ 3.18 µM)
pEC50 (Plasmodium falciparum [4]): 6.34
solubility kinetic [5]: > 47 µg/mL
pEC50 (Plasmodium falciparum [6]): < 4.60
pEC50 (Plasmodium berghei): 5.15
CLH [7]: 548 µL/min/mg

Cc1ccccc1-n1nnnc1C(c1cncnc1)N(Cc1cccc(C(F)(F)F)c1)C1CC1 (racemic)
pEC50 (Plasmodium falciparum [8]): 5.77
pEC50 (Plasmodium falciparum [9]): 6.80
pEC50 (Plasmodium falciparum [10]): 5.32
pEC50 (Plasmodium falciparum [11]): 5.70
pEC50 (Plasmodium falciparum [12]): 6.05
CC50 at 72 h [13]: 33000 nM
fold change (FC) [14]: 6
pEC50 (Plasmodium falciparum [15]): 5.80
pEC50 (Plasmodium falciparum [16]): 5.74
Activity (Plasmodium falciparum [17]): Active
pEC50 (Plasmodium falciparum [18]): 6.34
pEC50 (Plasmodium falciparum [19]): 6.08
pEC50 (Plasmodium falciparum [2]): 6.40
pEC50 (Plasmodium falciparum [20]): 5.70
pIC50 (Hemozoin): 3.51
pEC50 (Plasmodium falciparum [21]): 5.96
solubility kinetic [3]: 1.5 µg/mL (≈ 3.22 µM)
pEC50 (Plasmodium falciparum [4]): 5.74
solubility kinetic [5]: 1.5 µg/mL (≈ 3.22 µM)
pEC50 (Plasmodium falciparum [22]): 5.62
pEC50 (Plasmodium falciparum [23]): 6.18
pEC50 (Plasmodium falciparum [24]): 5.70

CCN(CC)CCCC(C)Nc1ccnc2cc(Cl)ccc12 (stereo unspecified) [CHLOROQUINE]
pEC50 (Plasmodium falciparum [8]): 7.68
CC50 at 72 h [13]: > 30000 nM
pEC50 (Plasmodium falciparum [2]): 7.85
pIC50 (Hemozoin): 4.72
inhibition (Plasmodium falciparum [25]): Dde
Activity (Plasmodium falciparum [26]): Active
inhibition (Plasmodium falciparum [27]): Dde
inhibition (Plasmodium falciparum [28]): Dde
inhibition (Plasmodium falciparum [29]): Dde
Activity (Plasmodium falciparum [30]): Active
